Peptide text beside a SMILES is read from it.
Legend:
Test in all cases: MIC/MBC microdilution assay
E. coli ATCC 11775 = format: cell-based, Escherichia coli; conditions: n = 2
In short: (§1)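 Broth microdilution: 90 µL peptide (200, 100, 50, 25, 12.5 and 6.2 µg mL-1 as added) plus 10 µL inoculum (5 × 10^6 CFU mL-1 as added). Incubation 24 h at 37 °C; growth read as absorbance at 620 nm. For MBC, wells with no visible growth were loop-sampled, spread on MHA and incubated overnight at 37 °C. Run twice (n = 2).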

P. aeruginosa ATCC 27853 = format: cell-based, Pseudomonas aeruginosa; conditions: n = 2; for Antibacterial activity, MIC: microdilution, 24 h at 37 °C, absorbance 620 nm; for Antibacterial activity, MBC: plated on MHA, overnight 37 °C
In short: as §1

S. aureus ATCC 25923 = format: cell-based, Staphylococcus aureus; conditions: n = 2; for Antibacterial activity, MIC: microdilution, 24 h at 37 °C, absorbance 620 nm; for Antibacterial activity, MBC: plated on MHA, overnight 37 °C
In short: as §1

E. coli ATCC 43827 = format: cell-based, Escherichia coli; conditions: n = 2; for Antibacterial activity, MIC: microdilution, 24 h at 37 °C, absorbance 620 nm; for Antibacterial activity, MBC: plated on MHA, overnight 37 °C
In short: as §1

E. coli ATCC 25922 = format: cell-based, Escherichia coli; conditions: n = 2
In short: as §1

E. faecalis ATCC 29212 = format: cell-based, Enterococcus faecalis; conditions: n = 2; for Antibacterial activity, MIC: microdilution, 24 h at 37 °C, absorbance 620 nm; for Antibacterial activity, MBC: plated on MHA, overnight 37 °C
In short: as §1

[1] = microdilution, 24 h at 37 °C, absorbance 620 nm

| Structure (SMILES) | Antibacterial activity, MIC (E. coli ATCC 11775; [1]) [µM] | Antibacterial activity, MBC (E. coli ATCC 11775; plated on MHA, overnight 37 °C) [µM] | Antibacterial activity, MIC (P. aeruginosa ATCC 27853) [µM] | Antibacterial activity, MBC (P. aeruginosa ATCC 27853) [µM] | Antibacterial activity, MIC (S. aureus ATCC 25923) [µM] | Antibacterial activity, MBC (S. aureus ATCC 25923) [µM] | Antibacterial activity, MIC (E. coli ATCC 43827) [µM] | Antibacterial activity, MBC (E. coli ATCC 43827) [µM] | Antibacterial activity, MIC (E. coli ATCC 25922; [1]) [µM] | Antibacterial activity, MBC (E. coli ATCC 25922; plated on MHA, overnight 37 °C) [µM] | Antibacterial activity, MIC (E. faecalis ATCC 29212) [µM] | Antibacterial activity, MBC (E. faecalis ATCC 29212) [µM] |
| --- | --- | --- | --- | --- | --- | --- | --- | --- | --- | --- | --- | --- |
| N=C(N)NCCC[C@H](NC(=O)[C@H](Cc1c[nH]c2ccccc12)NC(=O)[C@H](CCC(N)=O)NC(=O)[C@H](Cc1c[nH]c2ccccc12)NC(=O)[C@H](CCCNC(=N)N)NC(=O)[C@H](Cc1c[nH]c2ccccc12)NC(=O)[C@H](CCC(N)=O)NC(=O)[C@H](Cc1c[nH]c2ccccc12)NC(=O)[C@@H](N)CCCNC(=N)N)C(N)=O [LfcinB (21–25)Pal] (H-RWQWRWQWR-NH2) | 17 | 17 | 67 | 135 | 135 | > 135 | 17 | 67 | 17 | 34 | 67 | 67 |
| CSCC[C@H](NC(=O)[C@H](CCCNC(=N)N)NC(=O)[C@H](Cc1c[nH]c2ccccc12)NC(=O)[C@H](CCC(N)=O)NC(=O)[C@H](Cc1c[nH]c2ccccc12)NC(=O)[C@H](CCCNC(=N)N)NC(=O)[C@H](CCCNC(=N)N)NC(=O)[C@H](C)NC(=O)[C@H](CCCCN)NC(=O)[C@@H](N)Cc1ccccc1)C(=O)N[C@@H](CCCCN)C(=O)N[C@@H](CCCCN)C(=O)N[C@@H](CC(C)C)C(=O)NCC(=O)N[C@@H](C)C(N)=O [[Ala^19]-LfcinB (17–31)] | – | – | 102 | > 102 | > 102 | > 102 | 102 | > 102 | – | – | > 102 | > 102 |
| CSCC[C@H](NC(=O)[C@H](CCCNC(=N)N)NC(=O)[C@H](Cc1c[nH]c2ccccc12)NC(=O)[C@H](CCC(N)=O)NC(=O)[C@H](Cc1c[nH]c2ccccc12)NC(=O)[C@H](CCCNC(=N)N)NC(=O)[C@@H](N)CCCNC(=N)N)C(=O)N[C@@H](CCCCN)C(=O)N[C@@H](CCCCN)C(=O)N[C@@H](CC(C)C)C(=O)NCC(N)=O [LfcinB (20–30)] (H-RRWQWRMKKLG-NH2) | – | – | > 130 | > 130 | 130 | > 130 | 65 | 130 | – | – | > 130 | > 130 |
| N=C(N)NCCC[C@H](NC(=O)[C@H](Cc1c[nH]c2ccccc12)NC(=O)[C@H](CCC(N)=O)NC(=O)[C@H](Cc1c[nH]c2ccccc12)NC(=O)[C@H](CCCNC(=N)N)NC(=O)[C@@H](N)CCCNC(=N)N)C(N)=O [LfcinB (20–25)] (H-RRWQWR-NH2) | – | – | 203 | > 203 | 203 | > 203 | 102 | 203 | – | – | > 203 | > 203 |
